Data reported in ChEMBL document CHEMBL1127697, “New N alpha-guanidinobenzoyl derivatives of hirudin-54-65 containing stabilized carboxyl or phosphoryl groups on the side chain of phenylalanine-63” (1994).
Residues, ends and D or L forms follow the SMILES beside them.

Tests used:
Format in all cases: functional
Rattus norvegicus [1] = assay: Activated partial thromboplastin time at 15 min following intravenous administration in rats at a dose 8 mg/kg
Outline: (§1)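 Sprague-Dawley rats (300–400 g) anesthetized with pentobarbital sodium (60 mg/kg ip). Peptide (1 mL) given iv via cannulated jugular vein. Carotid blood (1.5 mL) drawn 30 min before and at 1.5–60 min after dosing, then centrifuged 15 min at 3000g to platelet-poor plasma. APTT read on a coagulometer: plasma mixed with thromboplastin at 37 °C. Expressed as % of untreated animals; n = 4–6 independent experiments.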

Rattus norvegicus [2] = assay: Activated partial thromboplastin time at 60 min following intravenous administration in rats at a dose 8 mg/kg; outline: as §1
Rattus norvegicus [3] = assay: Activated partial thromboplastin time at 30 min following intravenous administration in rats at a dose 8 mg/kg; outline: as §1
Rattus norvegicus [4] = assay: Activated partial thromboplastin time at 1.5 min following intravenous administration in rats at a dose 8 mg/kg; outline: as §1
Rattus norvegicus [5] = species: Rattus norvegicus; assay: Concentration that doubles thrombin time (inhibition of fibrin clot) in rats
Outline: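 Plasma was incubated 2 min at 37 °C with inhibitor or vehicle, then thrombin (1.5 NIH/mL) was added and clotting time read on a coagulometer. Value is the µM concentration that doubles thrombin time relative to the no-inhibitor control.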

Rattus norvegicus [6] = assay: Activated partial thromboplastin time at 3 min following intravenous administration in rats at a dose 8 mg/kg; outline: as §1
Rattus norvegicus [7] = assay: Activated partial thromboplastin time at 5 min following intravenous administration in rats at a dose 8 mg/kg; outline: as §1

| Compound | Baseline (Rattus norvegicus [1]) | Baseline (Rattus norvegicus [2]) | Baseline (Rattus norvegicus [3]) | Baseline (Rattus norvegicus [4]) | Ctt2 (Rattus norvegicus [5]) | Baseline (Rattus norvegicus [6]) | Baseline (Rattus norvegicus [7]) |
| --- | --- | --- | --- | --- | --- | --- | --- |
| CC[C@H](C)[C@H](NC(=O)C1C2CCC(CC2)N1C(=O)[C@H](CCC(=O)O)NC(=O)[C@H](Cc1ccccc1)NC(=O)[C@H](CC(=O)O)NC(=O)CNC(=O)c1ccc(NC(=N)N)cc1)C(=O)N1CCC[C@H]1C(=O)N[C@@H](CCC(=O)O)C(=O)N[C@@H](CCC(=O)O)C(=O)N[C@@H](Cc1ccc(O)cc1P(=O)(O)O)C(=O)N[C@@H](CC(C)C)C(=O)N[C@H](CCC(=O)O)C(=O)O (stereo partly drawn) | 192% | 163% | 164% | 265% | 4 µM | 244% | 217% |
| CC[C@H](C)[C@H](NC(=O)C1C2CCC(CC2)N1C(=O)[C@H](CCC(=O)O)NC(=O)[C@H](Cc1ccccc1)NC(=O)[C@H](CC(=O)O)NC(=O)CNC(=O)c1ccc(NC(=N)N)cc1)C(=O)N1CCC[C@H]1C(=O)N[C@@H](CCC(=O)O)C(=O)N[C@@H](CCC(=O)O)C(=O)N[C@@H](Cc1ccc(O)cc1)C(=O)N[C@@H](CC(C)C)C(=O)N[C@H](CCC(=O)O)C(=O)O (stereo partly drawn) | 115% | 96% | 111% | 158% | 4.8 µM | 145% | 133% |
| CC[C@H](C)[C@H](NC(=O)C1C2CCC(CC2)N1C(=O)[C@H](CCC(=O)O)NC(=O)[C@H](Cc1ccccc1)NC(=O)[C@H](CC(=O)O)NC(=O)CNC(=O)c1ccc(NC(=N)N)cc1)C(=O)N1CCC[C@H]1C(=O)N[C@@H](CCC(=O)O)C(=O)N[C@@H](CCC(=O)O)C(=O)N[C@@H](Cc1ccc(CC(=O)O)cc1)C(=O)N[C@@H](CC(C)C)C(=O)N[C@H](CCC(=O)O)C(=O)O (stereo partly drawn) | 149% | 118% | 141% | 213% | 1 µM | 205% | 188% |
| CC[C@H](C)[C@H](NC(=O)C1C2CCC(CC2)N1C(=O)[C@H](CCC(=O)O)NC(=O)[C@H](Cc1ccccc1)NC(=O)[C@H](CC(=O)O)NC(=O)CNC(=O)c1ccc(NC(=N)N)cc1)C(=O)N1CCC[C@H]1C(=O)N[C@@H](CCC(=O)O)C(=O)N[C@@H](CCC(=O)O)C(=O)N[C@@H](Cc1ccc(P(=O)(O)O)cc1)C(=O)N[C@@H](CC(C)C)C(=O)N[C@H](CCC(=O)O)C(=O)O (stereo partly drawn) | 200% | 187% | 181% | 252% | 2.8 µM | 225% | 217% |
| CC[C@H](C)[C@H](NC(=O)C1C2CCC(CC2)N1C(=O)[C@H](CCC(=O)O)NC(=O)[C@H](Cc1ccccc1)NC(=O)[C@H](CC(=O)O)NC(=O)CNC(=O)c1ccc(NC(=N)N)cc1)C(=O)N1CCC[C@H]1C(=O)N[C@@H](CCC(=O)O)C(=O)N[C@@H](CCC(=O)O)C(=O)N[C@@H](Cc1ccc(OP(=O)(O)O)cc1)C(=O)N[C@@H](CC(C)C)C(=O)N[C@H](CCC(=O)O)C(=O)O (stereo partly drawn) | 125% | 107% | 110% | 201% | 0.9 µM | 162% | 147% |
| CC[C@H](C)[C@H](NC(=O)C1C2CCC(CC2)N1C(=O)[C@H](CCC(=O)O)NC(=O)[C@H](Cc1ccccc1)NC(=O)[C@H](CC(=O)O)NC(=O)CNC(=O)c1ccc(NC(=N)N)cc1)C(=O)N1CCC[C@H]1C(=O)N[C@@H](CCC(=O)O)C(=O)N[C@@H](CCC(=O)O)C(=O)N[C@@H](Cc1ccc(O)cc1)C(=O)N[C@@H](CC(C)C)C(=O)O (stereo partly drawn) (HELM PEPTIDE1{[N=C(N)Nc1ccc(C(=O)[*:2])cc1].G.D.F.E.[O=C(C1C2CCC(CC2)N1[*:1])[*:2]].I.P.E.E.Y.L}$$$$V2.0) | 108% | 98% | 100% | 136% | 16.5 µM | 123% | 115% |
| CC[C@H](C)[C@H](NC(=O)C1C2CCC(CC2)N1C(=O)[C@H](CCC(=O)O)NC(=O)C(Cc1ccccc1)NC(=O)[C@H](CC(=O)O)NC(=O)CNC(=O)c1ccc(NC(=N)N)cc1)C(=O)N1CCC[C@H]1C(=O)N[C@@H](CCC(=O)O)C(=O)N[C@@H](CCC(=O)O)C(=O)N[C@H](Cc1ccc(CC(=O)O)cc1)C(=O)N[C@@H](CC(C)C)C(=O)N[C@H](CCC(=O)O)C(=O)O (stereo in doubt) |  |  |  |  | 50 µM |  |  |
